# Source: ChEMBL document CHEMBL5154713, “Illuminating a Dark Kinase: Structure-Guided Design, Synthesis, and Evaluation of a Potent Nek1 Inhibitor and Its Effects on the Embryonic Zebrafish Pronephros” (J Med Chem, 2022)
# Experiments:
# [1] = Solubility of the compound in E3 medium with DMSO incubated for 24 hrs by DAD-HPLC based shake flask method; assay type: physicochemical
# Outline: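 Shake-flask solubility: saturated solution in E3-medium shaken 24 h at 25 °C, then HPLC-DAD at 280 nm. Concentration read by interpolation from a calibration series of 1–100 μM standards in acetonitrile, prepared from a 10 mM DMSO stock. Triplicate.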
# [2] = target: T1, Serine/threonine-protein kinase Nek1 (Homo sapiens, UniProt Q96PY6); experiment: Inhibition of human recombinant NEK1 (1 to 505 residues) using ULight-p70 S6K peptide as substrate incubated for 30 mins by LANCE Ultra TR-FRET assay
# T1 sequence (Q96PY6 whole entry): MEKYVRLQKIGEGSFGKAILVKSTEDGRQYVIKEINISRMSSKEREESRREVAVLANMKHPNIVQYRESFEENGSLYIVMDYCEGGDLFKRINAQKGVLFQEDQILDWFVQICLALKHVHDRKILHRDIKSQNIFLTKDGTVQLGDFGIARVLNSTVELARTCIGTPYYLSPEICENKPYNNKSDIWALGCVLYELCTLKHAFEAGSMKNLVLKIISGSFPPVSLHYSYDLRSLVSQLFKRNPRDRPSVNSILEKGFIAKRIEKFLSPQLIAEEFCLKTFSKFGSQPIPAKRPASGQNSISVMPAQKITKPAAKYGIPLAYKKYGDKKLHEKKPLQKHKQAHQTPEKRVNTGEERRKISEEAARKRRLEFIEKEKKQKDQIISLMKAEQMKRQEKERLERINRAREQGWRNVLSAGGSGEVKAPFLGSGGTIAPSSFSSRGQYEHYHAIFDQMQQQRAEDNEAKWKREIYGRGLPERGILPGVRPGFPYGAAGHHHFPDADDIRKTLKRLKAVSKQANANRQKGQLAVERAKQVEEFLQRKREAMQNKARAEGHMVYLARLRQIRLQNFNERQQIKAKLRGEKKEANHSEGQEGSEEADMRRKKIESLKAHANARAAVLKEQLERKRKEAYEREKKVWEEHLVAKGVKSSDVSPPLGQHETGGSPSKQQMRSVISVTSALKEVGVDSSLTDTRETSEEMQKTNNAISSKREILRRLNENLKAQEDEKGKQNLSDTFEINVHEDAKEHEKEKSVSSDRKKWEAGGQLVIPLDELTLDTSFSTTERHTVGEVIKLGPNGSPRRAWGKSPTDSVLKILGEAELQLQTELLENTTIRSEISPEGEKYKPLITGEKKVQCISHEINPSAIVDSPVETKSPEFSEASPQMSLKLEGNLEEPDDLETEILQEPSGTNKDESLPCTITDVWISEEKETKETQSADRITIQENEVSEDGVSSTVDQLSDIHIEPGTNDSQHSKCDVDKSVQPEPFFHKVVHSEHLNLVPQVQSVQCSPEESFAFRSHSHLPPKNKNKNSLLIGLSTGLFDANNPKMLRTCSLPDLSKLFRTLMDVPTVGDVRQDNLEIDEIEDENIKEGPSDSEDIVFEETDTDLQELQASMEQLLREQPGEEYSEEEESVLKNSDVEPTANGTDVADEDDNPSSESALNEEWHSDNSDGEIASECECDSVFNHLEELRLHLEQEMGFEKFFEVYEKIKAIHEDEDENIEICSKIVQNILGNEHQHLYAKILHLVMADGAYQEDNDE
# Outline: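 Recombinant human Nek1 (1−505, 0.02 nM) in 50 mM HEPES pH 7.5, 1 mM EGTA, 10 mM MgCl2, 0.2 mM DTT, 0.01% Tween20, with 50 nM ULight-p70 S6K peptide and 60 μM ATP, 30 min at 22 °C. Stopped with EDTA plus Eu anti-phospho antibody, 1 h signal development. Ten half-log concentrations from 30 μM (10 μM for some) to 1 nM. Mean of two experiments.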
# Homo sapiens [3] = organism: Homo sapiens; experiment: Inhibition of human full length recombinant CDK1/CyclinB assessed as residual activity at 1 uM using histone H1 as substrate incubated for 40 mins in presence of [gamma 33P]-ATP by radiometric scintillation counting assay relative to control
# Outline: (§1)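 Commercial radiometric panel of 50 kinases. Each recombinant human kinase was tested at a single compound concentration of 1 μM. ATP was set within 15 μM of the apparent Km for ATP for each kinase. Residual activity is relative to control and is the mean of two independent experiments.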
# [4] = target: Phosphatidylinositol 4,5-bisphosphate 3-kinase catalytic subunit alpha isoform (Homo sapiens) (UniProt P42336); experiment: Inhibition of human full length recombinant PI3Kalpha assessed as residual activity at 1 uM using phosphatidylinositol 4,5-bisphosphate as substrate incubated for 40 mins in presence of ATP by HTRF assay relative to control
# [5] = target: Serine/threonine-protein kinase tousled-like 1 (Homo sapiens) (UniProt Q9UKI8); experiment: Inhibition of human full length recombinant TLK1 assessed as residual activity at 1 uM using casein as substrate incubated for 40 mins in presence of [gamma 33P]-ATP by radiometric scintillation counting assay relative to control; outline: as §1
# Serine/threonine-protein kinase tousled-like 1 (Homo sapiens), sequence (Q9UKI8 whole entry): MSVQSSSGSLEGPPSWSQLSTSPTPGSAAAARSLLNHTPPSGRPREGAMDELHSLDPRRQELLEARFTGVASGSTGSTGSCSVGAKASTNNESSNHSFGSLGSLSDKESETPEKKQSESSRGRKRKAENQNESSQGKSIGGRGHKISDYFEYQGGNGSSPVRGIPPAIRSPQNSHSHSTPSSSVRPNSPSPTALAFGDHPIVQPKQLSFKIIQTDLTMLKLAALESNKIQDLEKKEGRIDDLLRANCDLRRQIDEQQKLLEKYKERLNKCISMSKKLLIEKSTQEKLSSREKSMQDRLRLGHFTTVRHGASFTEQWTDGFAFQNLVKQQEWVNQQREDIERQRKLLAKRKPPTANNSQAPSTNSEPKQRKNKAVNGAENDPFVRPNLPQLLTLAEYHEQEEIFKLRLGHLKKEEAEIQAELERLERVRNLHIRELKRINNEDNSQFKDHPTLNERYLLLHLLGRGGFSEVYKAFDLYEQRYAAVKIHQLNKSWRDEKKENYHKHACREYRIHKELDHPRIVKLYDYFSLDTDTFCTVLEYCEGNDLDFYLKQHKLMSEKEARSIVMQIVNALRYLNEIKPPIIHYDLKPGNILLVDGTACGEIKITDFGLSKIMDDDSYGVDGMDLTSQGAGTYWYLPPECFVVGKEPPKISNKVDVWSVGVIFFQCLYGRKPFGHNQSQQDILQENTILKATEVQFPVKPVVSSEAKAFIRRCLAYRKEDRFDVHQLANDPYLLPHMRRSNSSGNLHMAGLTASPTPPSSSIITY
# [6] = target: Serine-protein kinase ATM (Homo sapiens) (UniProt Q13315); experiment: Inhibition of human full length recombinant ATM assessed as residual activity at 1 uM using GST-cMyc-p53 as substrate incubated for 40 mins in presence of ATP by HTRF assay relative to control
# Serine-protein kinase ATM (Homo sapiens), sequence (Q13315 whole entry): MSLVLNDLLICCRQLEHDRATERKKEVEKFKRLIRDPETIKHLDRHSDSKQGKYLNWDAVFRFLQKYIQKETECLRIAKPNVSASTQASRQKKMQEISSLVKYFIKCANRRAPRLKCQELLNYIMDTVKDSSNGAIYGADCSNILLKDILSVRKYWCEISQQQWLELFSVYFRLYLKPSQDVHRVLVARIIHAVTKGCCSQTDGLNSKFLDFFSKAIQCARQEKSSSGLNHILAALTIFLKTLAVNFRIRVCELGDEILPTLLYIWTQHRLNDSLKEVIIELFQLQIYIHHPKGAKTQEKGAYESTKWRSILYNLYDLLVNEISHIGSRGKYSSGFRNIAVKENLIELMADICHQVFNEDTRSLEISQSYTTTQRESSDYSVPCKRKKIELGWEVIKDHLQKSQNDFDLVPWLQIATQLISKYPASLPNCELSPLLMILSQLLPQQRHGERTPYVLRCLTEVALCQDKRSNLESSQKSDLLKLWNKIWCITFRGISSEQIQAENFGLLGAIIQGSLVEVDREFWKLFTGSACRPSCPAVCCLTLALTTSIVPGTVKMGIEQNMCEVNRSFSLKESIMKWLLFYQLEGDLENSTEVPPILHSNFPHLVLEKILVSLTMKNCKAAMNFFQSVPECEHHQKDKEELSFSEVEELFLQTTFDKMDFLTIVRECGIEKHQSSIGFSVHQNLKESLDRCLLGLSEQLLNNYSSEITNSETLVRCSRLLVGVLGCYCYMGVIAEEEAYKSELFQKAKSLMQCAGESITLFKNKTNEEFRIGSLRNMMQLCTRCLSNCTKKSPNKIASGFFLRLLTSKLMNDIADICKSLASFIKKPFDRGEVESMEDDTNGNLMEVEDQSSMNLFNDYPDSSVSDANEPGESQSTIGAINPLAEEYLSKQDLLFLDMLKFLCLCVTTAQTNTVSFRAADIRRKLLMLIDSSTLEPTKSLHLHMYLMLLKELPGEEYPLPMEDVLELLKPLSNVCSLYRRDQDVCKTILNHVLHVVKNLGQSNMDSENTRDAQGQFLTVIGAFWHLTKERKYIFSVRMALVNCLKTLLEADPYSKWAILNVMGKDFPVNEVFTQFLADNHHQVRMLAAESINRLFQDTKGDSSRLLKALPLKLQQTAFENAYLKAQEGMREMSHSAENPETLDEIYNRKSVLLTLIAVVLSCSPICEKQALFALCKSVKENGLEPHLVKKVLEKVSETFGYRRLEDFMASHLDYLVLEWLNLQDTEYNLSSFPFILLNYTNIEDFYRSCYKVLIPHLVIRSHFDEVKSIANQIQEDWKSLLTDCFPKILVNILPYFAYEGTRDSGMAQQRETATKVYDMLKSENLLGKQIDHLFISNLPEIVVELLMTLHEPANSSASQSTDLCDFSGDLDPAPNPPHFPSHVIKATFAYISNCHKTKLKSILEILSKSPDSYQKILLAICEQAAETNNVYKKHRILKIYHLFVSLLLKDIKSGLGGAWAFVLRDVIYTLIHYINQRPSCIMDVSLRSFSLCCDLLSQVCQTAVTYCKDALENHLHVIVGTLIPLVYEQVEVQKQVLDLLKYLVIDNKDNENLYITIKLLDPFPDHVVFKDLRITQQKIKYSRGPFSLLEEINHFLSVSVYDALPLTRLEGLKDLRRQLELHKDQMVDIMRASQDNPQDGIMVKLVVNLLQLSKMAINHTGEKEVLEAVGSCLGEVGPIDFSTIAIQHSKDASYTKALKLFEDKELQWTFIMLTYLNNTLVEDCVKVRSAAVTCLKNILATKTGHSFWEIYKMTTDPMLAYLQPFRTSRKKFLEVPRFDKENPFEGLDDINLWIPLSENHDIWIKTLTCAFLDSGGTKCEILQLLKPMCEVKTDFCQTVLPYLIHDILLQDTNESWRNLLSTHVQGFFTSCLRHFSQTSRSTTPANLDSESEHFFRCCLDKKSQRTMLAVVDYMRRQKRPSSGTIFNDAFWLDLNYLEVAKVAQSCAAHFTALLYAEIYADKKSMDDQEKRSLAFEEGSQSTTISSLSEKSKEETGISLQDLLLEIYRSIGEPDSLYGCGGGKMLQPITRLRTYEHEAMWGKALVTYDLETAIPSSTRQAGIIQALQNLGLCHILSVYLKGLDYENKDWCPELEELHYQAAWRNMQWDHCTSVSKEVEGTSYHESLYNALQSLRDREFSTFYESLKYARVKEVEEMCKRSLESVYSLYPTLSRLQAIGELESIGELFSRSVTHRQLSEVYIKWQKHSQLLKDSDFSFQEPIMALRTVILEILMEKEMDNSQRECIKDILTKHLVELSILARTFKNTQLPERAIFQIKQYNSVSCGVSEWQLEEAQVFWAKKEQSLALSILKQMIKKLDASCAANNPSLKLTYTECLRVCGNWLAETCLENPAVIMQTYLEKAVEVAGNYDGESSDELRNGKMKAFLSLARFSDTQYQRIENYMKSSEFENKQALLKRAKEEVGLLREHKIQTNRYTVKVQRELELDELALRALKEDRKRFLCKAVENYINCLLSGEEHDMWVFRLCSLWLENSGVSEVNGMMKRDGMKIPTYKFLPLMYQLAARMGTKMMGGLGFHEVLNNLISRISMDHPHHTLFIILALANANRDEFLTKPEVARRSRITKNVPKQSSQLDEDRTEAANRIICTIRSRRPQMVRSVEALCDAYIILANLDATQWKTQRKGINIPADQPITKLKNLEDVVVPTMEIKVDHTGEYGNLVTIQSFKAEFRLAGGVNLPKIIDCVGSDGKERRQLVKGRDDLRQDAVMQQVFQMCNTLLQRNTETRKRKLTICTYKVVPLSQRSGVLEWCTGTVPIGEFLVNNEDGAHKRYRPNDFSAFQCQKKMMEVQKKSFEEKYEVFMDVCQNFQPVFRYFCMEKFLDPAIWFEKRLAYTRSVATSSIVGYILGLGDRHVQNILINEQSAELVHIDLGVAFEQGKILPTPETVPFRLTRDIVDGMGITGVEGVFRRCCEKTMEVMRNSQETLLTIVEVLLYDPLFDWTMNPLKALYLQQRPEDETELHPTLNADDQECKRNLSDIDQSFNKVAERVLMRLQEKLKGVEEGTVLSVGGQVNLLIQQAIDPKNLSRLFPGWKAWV
# [7] = target: RAC-alpha serine/threonine-protein kinase (Homo sapiens) (UniProt P31749); experiment: Inhibition of human full length Akt1 assessed as residual activity at 1 uM using GRPRTSSFAEGKK as substrate incubated for 40 mins in presence of [gamma 33P]-ATP based radiometric scintillation counting assay relative to control; outline: as §1
# RAC-alpha serine/threonine-protein kinase (Homo sapiens), sequence (P31749 whole entry): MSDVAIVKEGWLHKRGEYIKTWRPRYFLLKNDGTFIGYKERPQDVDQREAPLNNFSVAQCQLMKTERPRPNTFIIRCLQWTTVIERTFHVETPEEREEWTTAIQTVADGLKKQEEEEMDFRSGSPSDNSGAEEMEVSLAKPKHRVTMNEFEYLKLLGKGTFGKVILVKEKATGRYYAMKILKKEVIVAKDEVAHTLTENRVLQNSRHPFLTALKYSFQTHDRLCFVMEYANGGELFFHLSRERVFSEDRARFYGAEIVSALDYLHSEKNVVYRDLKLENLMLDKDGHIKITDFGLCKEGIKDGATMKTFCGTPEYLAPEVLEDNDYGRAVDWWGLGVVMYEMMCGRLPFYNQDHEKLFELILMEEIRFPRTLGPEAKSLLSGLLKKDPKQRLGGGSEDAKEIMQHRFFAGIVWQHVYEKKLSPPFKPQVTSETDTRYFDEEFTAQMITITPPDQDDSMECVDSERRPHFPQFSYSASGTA
# [8] = Permeability across apical to basolateral side in human Caco-2 cells at pH 6.5 to 7.4 by HPLC-MS/MS analysis; assay type: ADME, cell-based; details: Caco-2, pH 6.5, read-out: permeability
# Outline: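 Commercial Caco-2 assay, apical-to-basolateral direction at pH 6.5/7.4. Permeability and percent recovery taken from HPLC-MS/MS peak area response. Propranolol, labetalol, colchicine and ranitidine run in parallel as references.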
# [9] = target: Inhibitor of nuclear factor kappa-B kinase subunit epsilon (Homo sapiens) (UniProt Q14164); experiment: Inhibition of human full length recombinant IKKepsilon assessed as residual activity at 1 uM using casein as substrate incubated for 40 mins in presence of [gamma 33P]-ATP by radiometric scintillation counting assay relative to control; outline: as §1
# Inhibitor of nuclear factor kappa-B kinase subunit epsilon (Homo sapiens), sequence (Q14164 whole entry): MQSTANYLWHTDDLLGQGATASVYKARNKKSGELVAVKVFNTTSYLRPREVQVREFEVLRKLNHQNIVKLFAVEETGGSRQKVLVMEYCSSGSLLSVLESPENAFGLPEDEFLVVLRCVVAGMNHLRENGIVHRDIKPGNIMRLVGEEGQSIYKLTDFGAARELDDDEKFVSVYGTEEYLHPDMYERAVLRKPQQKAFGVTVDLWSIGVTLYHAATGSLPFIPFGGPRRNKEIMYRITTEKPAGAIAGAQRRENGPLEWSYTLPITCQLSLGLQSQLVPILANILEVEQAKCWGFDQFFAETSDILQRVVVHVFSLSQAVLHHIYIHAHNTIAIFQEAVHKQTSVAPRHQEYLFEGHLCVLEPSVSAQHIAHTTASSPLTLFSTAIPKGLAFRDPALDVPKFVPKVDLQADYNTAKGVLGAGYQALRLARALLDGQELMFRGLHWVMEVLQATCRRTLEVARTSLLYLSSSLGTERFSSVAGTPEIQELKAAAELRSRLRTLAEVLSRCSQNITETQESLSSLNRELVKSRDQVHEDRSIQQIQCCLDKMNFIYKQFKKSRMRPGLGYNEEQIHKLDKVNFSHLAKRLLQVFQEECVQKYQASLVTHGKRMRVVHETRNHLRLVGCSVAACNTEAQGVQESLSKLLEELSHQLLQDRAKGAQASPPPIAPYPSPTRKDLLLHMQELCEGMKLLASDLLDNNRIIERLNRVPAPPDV
# Homo sapiens [10] = organism: Homo sapiens; experiment: Inhibition of recombinant full length human CK2alpha2 assessed as residual activity at 1 uM using RRRDDDSDDD as substrate incubated 40 mins in presence of [gamma-33ATP] by scintillation counting based radiometry assay relative to control; outline: as §1
# [11] = target: T1, Serine/threonine-protein kinase Nek1; experiment: Inhibition of human recombinant NEK1 (1 to 505 residues) using RLGRDKYKTLRQIRQ as substrate incubated for 40 mins in presence of [gamma-33P]-ATP by radiometric scintillation counting assay
# Outline: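 Eurofins IC50Profiler radiometric assay on recombinant human Nek1 (1−505), ATP at 10 μM or 90 μM (near Km). Nine concentrations at half-log steps from 10 μM to 1 nM, with vehicle controls. IC50 and 95% CI obtained by four-parameter nonlinear regression. Mean of two independent experiments.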
compound,measurement,setting,value
O=S(=O)(N[C@@H](CO)Cc1c[nH]c2ccccc12)c1ccc(-c2ccnc3[nH]ccc23)cc1,solubility at 24 h,[1],13.9 µg/mL
same,IC50,[2],330 nM
same,Activity,Homo sapiens [3],> 75%
same,Activity,[4],> 75%
same,Activity,[5],> 75%
same,Activity,[6],> 75%
same,Activity,[7],> 75%
same,Papp A→B,[8],3.4 ×10⁻⁶ cm/s
same,Activity,[9],> 75%
same,Activity,Homo sapiens [10],> 75%
same,IC50,[11],330 nM
